Data published in ChEMBL document CHEMBL1671867, “Novel polymyxin derivatives carrying only three positive charges are effective antibacterial agents” (Antimicrob Agents Chemother, 2008).

Assays:
Type in all cases: functional
[1] = system: Acinetobacter baumannii; assay: (§1) Antibacterial activity against Acinetobacter baumannii ATCC 19606 by Etest method in presence of […] NAB739
[2] = system: Acinetobacter baumannii; assay: Antibacterial activity against Acinetobacter baumannii ATCC 19606 by Etest method in presence of 1 ug/ml NAB739
[3] = system: Acinetobacter baumannii; assay: Antibacterial activity against Acinetobacter baumannii ATCC 19606 by Etest method in presence of NAB739
[4] = system: Acinetobacter baumannii; assay: Antibacterial activity against Acinetobacter baumannii ATCC 19606 by Etest method
[5] = system: Acinetobacter baumannii; assay: as §1; remark: listed apart in the source
[6] = system: Pseudomonas aeruginosa; assay: Antibacterial activity against Pseudomonas aeruginosa ATCC 27853by Etest method in presence of 2 ug/ml NAB739
[7] = system: Acinetobacter baumannii; assay: (§2) Antibacterial activity against Acinetobacter baumannii F264 by Etest method in presence of […] NAB739
[8] = system: Acinetobacter baumannii; assay: Antibacterial activity against Acinetobacter baumannii F264 by Etest method in presence of NAB739
[9] = system: Pseudomonas aeruginosa; assay: Antibacterial activity against Pseudomonas aeruginosa ATCC 27853by Etest method in presence of 1 ug/ml NAB739
How it was run: (§3)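 MICs of the antibiotic taken from E-strips on Mueller-Hinton agar, run both with and without peptide. […] Inoculum was prepared per the strip manufacturer, matching CLSI M2-A9.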

[10] = system: Acinetobacter baumannii; assay: as §2; remark: listed apart in the source
[11] = system: Acinetobacter baumannii; assay: Antibacterial activity against Acinetobacter baumannii F264 by Etest method in presence of 1 ug/ml NAB739
[12] = system: Acinetobacter baumannii; assay: Antibacterial activity against Acinetobacter baumannii F264 by Etest method in presence of 0.5 ug/ml NAB739
[13] = system: Pseudomonas aeruginosa; assay: Antibacterial activity against Pseudomonas aeruginosa ATCC 27853by Etest method; how it was run: as §3
[14] = system: Pseudomonas aeruginosa; assay: (§4) Antibacterial activity against Pseudomonas aeruginosa ATCC 27853by Etest method in presence of […] NAB739
[15] = system: Pseudomonas aeruginosa; assay: Antibacterial activity against Pseudomonas aeruginosa ATCC 27853by Etest method in presence of 0.5 ug/ml NAB739; how it was run: as §3
[16] = system: Acinetobacter baumannii; assay: Antibacterial activity against Acinetobacter baumannii ATCC 19606 by Etest method in presence of 0.5 ug/ml NAB739
[17] = system: Acinetobacter baumannii; assay: Antibacterial activity against Acinetobacter baumannii F264 by Etest method
How it was run: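 E-strip MIC on Mueller-Hinton agar without added peptide; inoculum per manufacturer, matching CLSI M2-A9.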

[18] = system: Pseudomonas aeruginosa; assay: as §4; remark: listed apart in the source
[19] = system: Escherichia coli; assay: Antibacterial activity against Escherichia coli IH3080 assessed as growth inhibition at 10 ug after 18 hrs by […] in presence of 1 ug/ml rifampin
[20] = system: Klebsiella pneumoniae; assay: Antibacterial activity against Klebsiella pneumoniae by CLSI M7-A7 agar dilution method
How it was run: (§5)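 Agar dilution on Mueller-Hinton agar with test substance at 0.25 to 32 μg/ml in twofold steps. Spots of about 10^4 CFU applied with a multipoint inoculator.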

[21] = system: Enterobacter cloacae; assay: Antibacterial activity against Enterobacter cloacae by CLSI M7-A7 agar dilution method
[22] = system: Escherichia coli; assay: Antibacterial activity against Escherichia coli ATCC […] by CLSI M7-A7 agar dilution method
[23] = system: Serratia marcescens; assay: Antibacterial activity against Serratia marcescens ATCC 8100 by CLSI M7-A7 agar dilution method; how it was run: as §5
[24] = system: Candida albicans; assay: Antibacterial activity against Candida albicans ATCC 28366 by CLSI M7-A7 agar dilution method
[25] = system: Klebsiella oxytoca; assay: Antibacterial activity against Klebsiella oxytoca CCUG51683 by CLSI M7-A7 agar dilution method; how it was run: as §5
[26] = system: Acinetobacter baumannii; assay: Antibacterial activity against Acinetobacter baumannii by CLSI M7-A7 agar dilution method
[27] = system: Enterobacter cloacae; assay: Antibacterial activity against Enterobacter cloacae CCUG52947 by CLSI M7-A7 agar dilution method
[28] = system: Escherichia coli; assay: Antibacterial activity against Escherichia coli SC 9253 by CLSI M7-A7 agar dilution method; how it was run: as §5
[29] = system: Escherichia coli; assay: Antibacterial activity against Escherichia coli IH3080 assessed as growth inhibition at 10 ug after 18 hrs by […]
[30] = system: Acinetobacter baumannii; assay: Antibacterial activity against Acinetobacter baumannii ATCC 19606 by CLSI M7-A7 agar dilution method
[31] = system: Escherichia coli; assay: Antibacterial activity against Escherichia coli IH3080 by CLSI M7-A7 agar dilution method
[32] = system: Escherichia coli; assay: Antibacterial activity against Escherichia coli by CLSI M7-A7 agar dilution method; how it was run: as §5
[33] = system: Citrobacter freundii; assay: Antibacterial activity against Citrobacter freundii ATCC 8090 by CLSI M7-A7 agar dilution method
[34] = system: Klebsiella pneumoniae; assay: Antibacterial activity against Klebsiella pneumoniae CCUG45421 by CLSI M7-A7 agar dilution method; how it was run: as §5
[35] = system: Enterobacter cloacae; assay: Antibacterial activity against Enterobacter cloacae ATCC 23355 by CLSI M7-A7 agar dilution method
[36] = system: Escherichia coli; assay: Antibacterial activity against Escherichia coli SC 9252 by CLSI M7-A7 agar dilution method
[37] = system: Klebsiella oxytoca; assay: Antibacterial activity against Klebsiella oxytoca ATCC 13182 by CLSI M7-A7 agar dilution method; how it was run: as §5
[38] = system: Pseudomonas aeruginosa; assay: Antibacterial activity against Pseudomonas aeruginosa ATCC 27853 by CLSI M7-A7 agar dilution method; how it was run: as §5
[39] = system: Staphylococcus aureus; assay: Antibacterial activity against Staphylococcus aureus ATCC 25923 by CLSI M7-A7 agar dilution method; how it was run: as §5

## CN[C@H](CC(C)C)C(=O)N[C@H]1C(=O)N[C@@H](CC(N)=O)C(=O)N[C@H]2C(=O)N[C@H]3C(=O)N[C@H](C(=O)N[C@H](C(=O)O)c4cc(O)cc(O)c4-c4cc3ccc4O)[C@H](O)c3ccc(c(Cl)c3)Oc3cc2cc(c3O[C@@H]2O[C@H](CO)[C@@H](O)[C@H](O)[C@H]2O[C@H]2C[C@](C)(N)[C@H](O)[C@H](C)O2)Oc2ccc(cc2Cl)[C@H]1O [VANCOMYCIN]
[1]
  MIC: 64 µg/mL
[2]
  MIC: 1 µg/mL
[3]
  fractional inhibitory concentration index (FICI): <=0.156
[4]
  MIC: > 256 µg/mL
[5]
  MIC: 8 µg/mL
[6]
  MIC: > 256 µg/mL
[7]
  MIC: 256 µg/mL
[8]
  fractional inhibitory concentration index (FICI): <=0.188
[9]
  MIC: > 256 µg/mL
[10]
  MIC: 16 µg/mL
[11]
  MIC: 1 µg/mL
[12]
  MIC: 3 µg/mL
[13]
  MIC: > 256 µg/mL
[14]
  MIC: > 256 µg/mL
[15]
  MIC: > 256 µg/mL
[16]
  MIC: 3 µg/mL
[17]
  MIC: > 256 µg/mL
[18]
  MIC: > 256 µg/mL

## POLYMYXIN B
[19]
  inhibition zone (IZ): 125 mm2
[20]
  MIC: 0.5 µg/mL
[21]
  MIC: 0.5 µg/mL
[22]
  MIC: 1 µg/mL
[23]
  MIC: > 32 µg/mL
[24]
  MIC: > 32 µg/mL
[25]
  MIC: 0.5 µg/mL
[26]
  MIC: 0.5 µg/mL
[27]
  MIC: 1 µg/mL
[28]
  MIC: > 32 µg/mL
[29]
  inhibition zone (IZ): 120 mm2
[30]
  MIC: 1 µg/mL
[31]
  MIC: 0.5 µg/mL
[32]
  MIC: 0.25 µg/mL
[33]
  MIC: 1 µg/mL
[34]
  MIC: 1 µg/mL
[35]
  MIC: 0.5 µg/mL
[36]
  MIC: > 32 µg/mL
[37]
  MIC: 0.5 µg/mL
[38]
  MIC: 1 µg/mL
[39]
  MIC: > 32 µg/mL
